Laboratory results reported in ChEMBL document CHEMBL2412964, “Discovery of novel tetrahydro-pyrazolo [4,3-c] pyridines for the treatment of neuropathic pain: synthesis and neuropharmacology” (Eur J Med Chem, 2013).

Experiments:
Mus musculus [1] = assay: Antinociceptive activity in Swiss albino mouse assessed as inhibition of formalin-induced flinching at 100 mg/kg administered 30 mins prior to test measured for 10 to 30 mins relative to control; assay type: functional
Rattus norvegicus [2] = assay: Antinociceptive activity in Wistar rat partial sciatic nerve ligation model assessed as reversal of tactile allodynia at 100 mg/kg, ip after 60 mins (reference value: 12.5 +/- 1.2%); assay type: functional; settings: route intraperitoneal
Rattus norvegicus [3] = assay: Antinociceptive activity in Wistar rat chronic constriction injury model assessed as reversal of tactile allodynia at 100 mg/kg, ip after 30 mins (reference value: 3.4 +/- 0.8%); assay type: functional; settings: route intraperitoneal
Rattus norvegicus [4] = assay: Antinociceptive activity in Wistar rat partial sciatic nerve ligation model assessed as reversal of cold allodynia at 100 mg/kg, ip after 30 mins (reference value: 4.1 +/- 1.0%); assay type: functional; settings: route intraperitoneal
Rattus norvegicus [5] = assay: Antinociceptive activity in Wistar rat chronic constriction injury model assessed as reversal of spontaneous pain response at 100 mg/kg, ip after 60 mins (reference value: 4.6 +/- 0.6%); assay type: functional; settings: route intraperitoneal
Rattus norvegicus [6] = assay: Antinociceptive activity in ip dosed Wistar rat partial sciatic nerve ligation model assessed as reversal of spontaneous pain response after 30 mins; assay type: functional; settings: 0.5 h
Method in brief: (§1)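 Wistar rats (200–250 g) with nerve injury, compounds i.p. in 30% v/v PEG 400; dose–response curves in each sensory test (spontaneous pain and cold allodynia as paw withdrawal duration; tactile allodynia and hyperalgesia as withdrawal threshold). ED50 linearly interpolated between doses just above and below 50% response; time of peak effect recorded.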

Rattus norvegicus [7] = assay: Antinociceptive activity in Wistar rat chronic constriction injury model assessed as reversal of spontaneous pain response at 100 mg/kg, ip after 30 mins (reference value: 8.9 +/- 4.6%); assay type: functional; settings: route intraperitoneal
Rattus norvegicus [8] = assay: Antinociceptive activity in Wistar rat partial sciatic nerve ligation model assessed as reversal of mechanical allodynia at 100 mg/kg, ip after 120 mins (reference value: 2.9 +/- 0.3%); assay type: functional; settings: route intraperitoneal
Rattus norvegicus [9] = assay: Antinociceptive activity in Wistar rat partial sciatic nerve ligation model assessed as reversal of mechanical allodynia at 100 mg/kg, ip after 30 mins (reference value: 2.9 +/- 0.3%); assay type: functional; settings: route intraperitoneal
Mus musculus [10] = assay: Neurotoxicity in Swiss albino mouse assessed as minimal motor impairment at 300 mg/kg after 4 hrs by rotarod test; assay type: toxicity, organism-based; parameters: dose 300 mg/kg; settings: in vivo
Method in brief: (§2)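 Swiss albino mice of either sex, 20-25 g, dosed at 30, 100 and 300 mg/kg, three per group. Minimal motor impairment scored by rotarod at 0.5 and 4.0 h after dosing. Reported value is the lowest dose giving impairment in half or more of the mice.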

Mus musculus [11] = assay: Antinociceptive activity in Swiss albino mouse assessed as inhibition of formalin-induced flinching at 100 mg/kg administered 30 mins prior to test measured up to 5 mins relative to control; assay type: functional
Rattus norvegicus [12] = assay: Antinociceptive activity in Wistar rat partial sciatic nerve ligation model assessed as reversal of tactile allodynia at 100 mg/kg, ip after 120 mins relative to control; assay type: functional; settings: route intraperitoneal
Rattus norvegicus [13] = organism: Rattus norvegicus; assay: Neuroprotective activity in Wistar rat chronic constriction injury model assessed as inhibition of nitric oxide production in sciatic nerve after 2 hrs by Griess method relative to control; assay type: functional
Method in brief: (§3)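 Wistar rats of either sex (200-250 g) with chronic constriction of the left sciatic nerve. On day 9 post-injury, compound given i.p. in 30% v/v PEG 400; tissue taken 2 h after dosing. Nitrate reduced to nitrite, nitrite measured colorimetrically with Griess reagent against a standard curve. Results expressed as percentage of vehicle-treated control; n = 4.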

Rattus norvegicus [14] = assay: Antinociceptive activity in Wistar rat chronic constriction injury model assessed as reversal of cold allodynia at 100 mg/kg, ip after 60 mins (reference value: 6.3 +/- 1.9%); assay type: functional; settings: route intraperitoneal
Rattus norvegicus [15] = assay: Antinociceptive activity in Wistar rat chronic constriction injury model assessed as reversal of tactile allodynia at 100 mg/kg, ip after 120 mins (reference value: 4.1 +/- 2.1%); assay type: functional; settings: route intraperitoneal
Rattus norvegicus [16] = assay: Antinociceptive activity in Wistar rat partial sciatic nerve ligation model assessed as reversal of spontaneous pain response at 100 mg/kg, ip after 60 mins (reference value: 2.9 +/- 0.3%); assay type: functional; settings: route intraperitoneal
Rattus norvegicus [17] = assay: Antinociceptive activity in Wistar rat partial sciatic nerve ligation model assessed as reversal of mechanical allodynia at 100 mg/kg, ip after 60 mins (reference value: 2.8 +/- 0.3%); assay type: functional; settings: route intraperitoneal
Rattus norvegicus [18] = assay: Antinociceptive activity in Wistar rat partial sciatic nerve ligation model assessed as reversal of spontaneous pain response at 100 mg/kg, ip after 30 mins (reference value: 3.2 +/- 0.3%); assay type: functional; settings: route intraperitoneal
Mus musculus [19] = assay: Neurotoxicity in Swiss albino mouse assessed as minimal motor impairment at 300 mg/kg after 0.5 hrs by rotarod test; assay type: toxicity, organism-based; parameters: dose 300 mg/kg; settings: in vivo; method in brief: as §2
Mus musculus [20] = assay: Antinociceptive activity in Swiss albino mouse assessed as inhibition of acetic acid-induced writhing at 100 mg/kg administered 30 mins prior to acetic acid-challenge measured for 30 mins relative to control; assay type: functional
Method in brief: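 Swiss albino mice (20–25 g, either sex); writhing induced by i.p. 0.1 mL of 2.0% v/v acetic acid given half an hour after test compound dosing.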

Rattus norvegicus [21] = organism: Rattus norvegicus; assay: Neuroprotective activity in Wistar rat chronic constriction injury model assessed as inhibition of nitric oxide production in brain after 2 hrs by Griess method relative to control; assay type: functional; method in brief: as §3
[22] = test system: Radical scavenging activity; assay: Antioxidant activity assessed as DPPH radical scavenging activity after 20 mins […]; assay type: functional
Method in brief: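 Compounds mixed with methanolic DPPH (final 300 µM) in microplate; after 20 min absorbance at 517 nm read; methanolic DPPH as control. % scavenging = (A DPPH − A DPPH+compound)/A DPPH × 100; dose–response curve used for IC50.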

Rattus norvegicus [23] = assay: Antinociceptive activity in Wistar rat chronic constriction injury model assessed as reversal of mechanical allodynia at 100 mg/kg, ip after 30 mins (reference value: 4.7 +/- 2.1%); assay type: functional; settings: route intraperitoneal
Rattus norvegicus [24] = assay: Antinociceptive activity in Wistar rat partial sciatic nerve ligation model assessed as reversal of spontaneous pain response at 100 mg/kg, ip after 120 mins (reference value: 1.2 +/- 0.1%); assay type: functional; settings: route intraperitoneal
Rattus norvegicus [25] = assay: Antinociceptive activity in Wistar rat chronic constriction injury model assessed as reversal of mechanical allodynia at 100 mg/kg, ip after 60 mins (reference value: 4.9 +/- 1.0%); assay type: functional; settings: route intraperitoneal
Rattus norvegicus [26] = assay: Antinociceptive activity in ip dosed Wistar rat partial sciatic nerve ligation model assessed as reversal of mechanical allodynia after 30 mins; assay type: functional; settings: 0.5 h; method in brief: as §1
Rattus norvegicus [27] = assay: Antinociceptive activity in Wistar rat chronic constriction injury model assessed as reversal of mechanical allodynia at 100 mg/kg, ip after 120 mins (reference value: 5.3 +/- 0.5%); assay type: functional; settings: route intraperitoneal
Mus musculus [28] = assay: Anticonvulsant activity in ip dosed Swiss albino mouse assessed as protection against picrotoxin-induced seizure administered 30 mins prior to picrotoxin-challenge measured after 0.5 hrs; assay type: functional; settings: read-out: MED
Method in brief: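 Mice, either sex, 20-25 g, given compound i.p. at 30, 100 and 300 mg/kg. Thirty minutes later, picrotoxin 3.15 mg/kg was injected s.c. in 0.01 mL/g body weight. Animals were isolated and watched for 45 min for a threshold convulsion, and protection was scored as its absence. Examined at 0.5 and 4 h. Value reported is the minimum dose active in half or more of the mice (n = 3).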

Row | Compound | inhibition in vivo at 100 mg/kg (Mus musculus [1]) [%] | Activity (Rattus norvegicus [2]) [%] | Activity (Rattus norvegicus [3]) [%] | Activity (Rattus norvegicus [4]) [%] | Activity (Rattus norvegicus [5]) [%] | ED50 (Rattus norvegicus [6]) [mg/kg] | Activity (Rattus norvegicus [7]) [%] | Activity (Rattus norvegicus [8]) [%] | Activity (Rattus norvegicus [9]) [%] | Activity (Mus musculus [10]) | inhibition in vivo at 100 mg/kg (Mus musculus [11]) [%] | Activity (Rattus norvegicus [12]) [%] | inhibition (INH) (Rattus norvegicus [13]) [%] | Activity (Rattus norvegicus [14]) [%] | Activity (Rattus norvegicus [15]) [%] | Activity (Rattus norvegicus [16]) [%] | Activity (Rattus norvegicus [17]) [%] | Activity (Rattus norvegicus [18]) [%] | Activity (Mus musculus [19]) | inhibition in vivo at 100 mg/kg (Mus musculus [20]) [%] | further results
1 | CCN1CCc2c(c(C(C)(C)C)nn2C(=O)Nc2ccc(Br)cc2)C1 | 72.1 | 44.9 | 66.7 | 55.4 | 85.9 | 29 | 90.6 | 41.1 | 59.8 | Non-toxic | 0 | 44.9 | 47.8 | 65 | 50.5 | 55.7 | 53.6 | 90.4 | Non-toxic | 72.8 | inhibition (INH) (Rattus norvegicus [21]): 16.4%; IC50 [22]: 81 µM; Activity (Rattus norvegicus [23]): 81.9%; Activity (Rattus norvegicus [24]): 43.1%; Activity (Rattus norvegicus [25]): 66%; ED50 (Rattus norvegicus [26]): 29 mg/kg; Activity (Rattus norvegicus [27]): 65.3%; minimal effective dose (Mus musculus [28]): 100 mg/kg
2 | CCN1CCc2c(c(C(C)(C)C)nn2C(=O)Nc2c(C)cccc2C)C1 | 68 | 61.6 | 90.1 | 58.3 | 90.7 | 8.1 | 95 | 50 | 95.5 | Non-toxic | 15.7 | 46.6 | 68.7 | 61.2 | 69.7 | 78.3 | 57.7 | 93.9 | Non-toxic | 73.7 | inhibition (INH) (Rattus norvegicus [21]): 15.3%; IC50 [22]: 102 µM; Activity (Rattus norvegicus [23]): 69.4%; Activity (Rattus norvegicus [24]): 57.8%; Activity (Rattus norvegicus [25]): 84.4%; ED50 (Rattus norvegicus [26]): 23.6 mg/kg; Activity (Rattus norvegicus [27]): 78.9%; minimal effective dose (Mus musculus [28]): 100 mg/kg
3 | CCN1CCc2c(c(C(C)(C)C)nn2C(=O)Nc2ccc(C)cc2C)C1 | 59.9 | 50.4 | 69.7 | 62.1 | 90.9 | 7.4 | 85.4 | 46.3 | 62.3 | Non-toxic | 15.7 | 88.4 | 65.4 | 50.4 | 58 | 67.3 | 56.3 | 89.9 | Non-toxic | 71.1 | inhibition (INH) (Rattus norvegicus [21]): 12.5%; IC50 [22]: 134 µM; Activity (Rattus norvegicus [23]): 93.8%; Activity (Rattus norvegicus [24]): 64.2%; Activity (Rattus norvegicus [25]): 80%; ED50 (Rattus norvegicus [26]): 31.8 mg/kg; Activity (Rattus norvegicus [27]): 67.5%; minimal effective dose (Mus musculus [28]): 300 mg/kg
